High-throughput results (PubChem)
Runt-CBFb FRET: inhibitors of RUNX1 Runt–CBFb binding, primary screen, biochemical, FRET, Cerulean-Runt, Venus-CBFb, uHTS; Runt-related transcription factor 1 (Homo sapiens) + Core-binding factor subunit beta …; Cerulean-Runt/Venus-CBFb FRET ratio 530/480, 1 h; inhibition, % at 20 µM; 0.46% of 220,000 active; AID 1496, 2009;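 active = inhibition over about 50% at 20 µM in the single-dose screen, limit read from the data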;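 note: 0% = DMSO wells and 100% = excess unlabeled CBFb competitor control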
Target sequence (Q01196 whole entry, looked up): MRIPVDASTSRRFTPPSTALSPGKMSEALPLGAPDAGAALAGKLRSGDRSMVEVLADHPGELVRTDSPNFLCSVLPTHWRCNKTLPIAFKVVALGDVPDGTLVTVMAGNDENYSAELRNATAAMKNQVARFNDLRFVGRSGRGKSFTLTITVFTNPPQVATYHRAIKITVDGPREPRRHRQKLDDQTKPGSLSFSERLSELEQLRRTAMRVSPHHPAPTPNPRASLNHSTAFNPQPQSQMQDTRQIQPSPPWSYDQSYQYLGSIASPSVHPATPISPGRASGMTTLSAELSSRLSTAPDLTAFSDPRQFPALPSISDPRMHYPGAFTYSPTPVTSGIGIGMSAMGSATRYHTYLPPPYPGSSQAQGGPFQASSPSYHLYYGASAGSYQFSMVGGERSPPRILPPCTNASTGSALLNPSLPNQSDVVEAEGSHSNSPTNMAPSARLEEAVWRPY
Target sequence (Q13951 whole entry, looked up): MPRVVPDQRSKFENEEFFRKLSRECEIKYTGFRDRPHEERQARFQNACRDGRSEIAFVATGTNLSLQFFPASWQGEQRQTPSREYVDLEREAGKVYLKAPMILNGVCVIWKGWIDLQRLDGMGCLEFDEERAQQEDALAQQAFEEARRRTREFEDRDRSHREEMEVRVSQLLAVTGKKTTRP
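Assay system: Cerulean-Runt domain / Medium: Tris 50 mM pH 7.5, KCl, K2SO4, 0.01% BSA / Timing: protein complex preformed 1 h, compound exposure 1 h, room temperature, dark / Measured by: FRET, excitation 422 nm, emission at 530 and 480 nm / Evaluation: loss of energy transfer signal / Control set: 5 µM unlabeled CBFb as full-inhibition high control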
Runt-SMMHC FRET: inhibitors of RUNX1 Runt–CBFb-SMMHC binding, primary screen, biochemical, FRET, Cerulean-Runt, Venus-CBFb-SMMHC, uHTS; Runt-related transcription factor 1 (Homo sapiens) + Core-binding factor subunit beta …; Cerulean-Runt/Venus-CBFb-SMMHC FRET ratio 530/480, 1 h; inhibition, % at 20 µM; 0.74% of 220,000 active; AID 1434, 2008;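 active = mean inhibition across duplicate retests at 20 µM reaching about 50%, limit read from the data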;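 note: 0% = DMSO wells and 100% = wells with excess untagged CBFb-SMMHC; inhibitors lower the FRET ratio by blocking Runt binding to CBFb-SMMHC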
Hck Nef HTS: inhibitors of Nef-activated human Hck kinase, primary screen, biochemical, Z-Lyte FRET, 384-well, Hck-YEEI; inhibition, % at 20 µM; 0.68% of 220,000 active; Recombinant Hck-YEEI plus Nef, Z-Lyte FRET kinase assay;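 active = Hck-Nef kinase inhibition above about 50%, limit read from the data; inactive = inhibition below that limit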;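 note: 0% = DMSO with Hck plus Nef and 100% = Hck alone without Nef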
RanGTP-Imp inh: inhibitors of RanGTP-importin-beta interaction, primary screen, biochemical, FRET, CFP-Ran, YFP-importin-beta, homogeneous; cell-free CFP-Ran/YFP-importin-beta FRET ratio; inhibition, % (no concentration beside the values); Ran GTPase (GTP-bound) - importin-beta complex; AID 2216, 2009; 1.1% of 300,000 active;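 active = more than half of the replicate wells show a fall in the fluorescence ratio signal beyond about 16%, limit read from the data, passing the limit was not always enough; inconclusive = exactly half of the replicate wells pass the set limit; inactive = fewer than half of replicates pass the limit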;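 note: 0% = DMSO wells and 100% = Ran loaded with GDP instead of GTP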
* marks the source's active call; other numbers are inactive results; ? = inconclusive; / = no result given. Only some compounds are listed: those with a hit (about 1.7% of all), similar ones and a draw of the others.

SMILES	Runt-CBFb FRET	Runt-SMMHC FRET	Hck Nef HTS	RanGTP-Imp inh
CCCN(CC1CC1)C(=O)CSc1ncnc2sccc12	-2	0	1	-3
N#Cc1c(N)nc2c3c(sc(=N)c2c1N)NC(=O)CC3c1c(F)cccc1Cl (centres undefined)	8	9	13	85*
CCCCN(CC)C(=O)c1cc2c(=O)n3cccc(C)c3nc2s1	/	/	/	-2
Cc1cc(C)c2c(N)c(C(=O)c3cccc(Cl)c3)sc2n1	87*	60*	4	2
CCn1c(C)c(C(C)=O)c(N2CCCCC2)nc1=S	1	1	-3	2
C/C(CC(=O)Nc1ccc(F)cc1)=N\NC(=O)c1ccccn1	1	1	32	179*
COc1ccc(CCNC2CC(C)N(C)CC2C)cc1OC (centres undefined)	20	27	-1	27*
O=C(O)/C=C/c1ccc(S(=O)(=O)Nc2ccc3[nH]c(=O)[nH]c3c2)cc1	/	/	/	27*
Cc1cc(OCc2ccc(C(=O)n3cccn3)o2)ccc1Cl	1	-12	1	67*
CCCCCn1c(=NC(C)=O)c(C#N)cc2c(=O)n3ccccc3nc21	16	42	34	108*
O=C(O)c1ccc(Cl)c(S(=O)(=O)Nc2ccc3[nH]c(=O)[nH]c3c2)c1	4	-13	11	22*
O=C(CN1CCN(S(=O)(=O)c2ccc(Cl)cc2)CC1)Nc1ccc2c(c1)OCCO2	0	2	2	-2
CC1(C)CC(=O)C=C(Nc2ccc(F)cc2F)C1	-2	2	5	35*
COc1cccc(N2[C@@H](CC(C)=O)c3ccc(/C=C/C(C)=O)cc3S2(=O)=O)c1	/	/	/	-1
Cc1ccsc1/C=C(\C#N)C(=O)NC1CCS(=O)(=O)C1 (centres undefined)	-1	0	31	9
Cc1cc(=O)n2c3ccccc3n(CC(O)CN3CCCCC3)c2c1C#N (centres undefined)	-1	-1	1	4
Cc1ccc(-c2cc(-c3ccc(Cl)cc3)c(C#N)c(N)n2)o1	34	33	16	16*
COc1ccc2nc(NCCNC(=S)NCCCN3CCOCC3)c(C#N)cc2c1	3	93*	18	4
COc1cc(NS(=O)(=O)c2ccc(N/C=C\C(=O)c3ccc(F)cc3)cc2)nc(OC)n1	29	72*	22	4
COc1ccccc1OCC(=O)NNC(=O)Nc1ccccc1	/	/	/	-1
Cc1ccc(CN2C(=O)CNC2=S)cc1	0	-1	-5	0
Cc1ccc(OCCC(=O)OCC(=O)Nc2ccccc2)cc1	/	/	/	-3
NC(=O)Oc1cccc(OC(N)=O)c1	0	2	6	4
CC(=O)c1ccc(NS(=O)(=O)c2ccc(N/C=C/C(=O)c3ccc(F)cc3)cc2)cc1	-17	1	22	6
CCOC(=O)C1CCCN(C(=O)c2cc3ccc(OC)cc3[nH]2)C1 (centres undefined)	/	/	/	-4
COC(=O)c1ccc2nc(NC(=O)C3CCCCC3)sc2c1	-3	-1	21	-3
COc1cc(/C=N/NC(=O)c2nnn(-c3nonc3N)c2C(C)C)ccc1OCc1ccc(F)cc1	/	/	/	4
Cc1ccc(C2NC(=O)c3c(sc4c3CCN(C)C4)N2)o1 (centres undefined)	88*	72*	2	106*
CCCCCCCCOc1ccc(C2OC34CCCCC3C(C#N)(C#N)C2(C#N)C(=N)O4)cc1 (centres undefined)	25	56*	4	44*
COc1ccc(C2CC(c3ccccc3)=NN2c2ccc(/C=N/NC(=O)c3ccncc3)cc2)cc1 (centres undefined)	-112	-248	4	19*
